Values belong to the compound of their own block, whether it stands above or below them. The source made the active and inactive calls. No cut-off for these calls is given here.
Experiments:
[1] = Antiplatelet activity in human platelet rich plasma assessed as inhibition of ADP-induced aggregation preincubated for 1 min before 5-HT and ADP challenge measured after 3 mins by turbidimetry
hERG (KCNH2) [2] = target: T1, hERG (KCNH2) (Homo sapiens, UniProt Q12809); experiment: Inhibition of human ERG at 3 uM by patch clamp assay
T1 sequence (Q12809 whole entry): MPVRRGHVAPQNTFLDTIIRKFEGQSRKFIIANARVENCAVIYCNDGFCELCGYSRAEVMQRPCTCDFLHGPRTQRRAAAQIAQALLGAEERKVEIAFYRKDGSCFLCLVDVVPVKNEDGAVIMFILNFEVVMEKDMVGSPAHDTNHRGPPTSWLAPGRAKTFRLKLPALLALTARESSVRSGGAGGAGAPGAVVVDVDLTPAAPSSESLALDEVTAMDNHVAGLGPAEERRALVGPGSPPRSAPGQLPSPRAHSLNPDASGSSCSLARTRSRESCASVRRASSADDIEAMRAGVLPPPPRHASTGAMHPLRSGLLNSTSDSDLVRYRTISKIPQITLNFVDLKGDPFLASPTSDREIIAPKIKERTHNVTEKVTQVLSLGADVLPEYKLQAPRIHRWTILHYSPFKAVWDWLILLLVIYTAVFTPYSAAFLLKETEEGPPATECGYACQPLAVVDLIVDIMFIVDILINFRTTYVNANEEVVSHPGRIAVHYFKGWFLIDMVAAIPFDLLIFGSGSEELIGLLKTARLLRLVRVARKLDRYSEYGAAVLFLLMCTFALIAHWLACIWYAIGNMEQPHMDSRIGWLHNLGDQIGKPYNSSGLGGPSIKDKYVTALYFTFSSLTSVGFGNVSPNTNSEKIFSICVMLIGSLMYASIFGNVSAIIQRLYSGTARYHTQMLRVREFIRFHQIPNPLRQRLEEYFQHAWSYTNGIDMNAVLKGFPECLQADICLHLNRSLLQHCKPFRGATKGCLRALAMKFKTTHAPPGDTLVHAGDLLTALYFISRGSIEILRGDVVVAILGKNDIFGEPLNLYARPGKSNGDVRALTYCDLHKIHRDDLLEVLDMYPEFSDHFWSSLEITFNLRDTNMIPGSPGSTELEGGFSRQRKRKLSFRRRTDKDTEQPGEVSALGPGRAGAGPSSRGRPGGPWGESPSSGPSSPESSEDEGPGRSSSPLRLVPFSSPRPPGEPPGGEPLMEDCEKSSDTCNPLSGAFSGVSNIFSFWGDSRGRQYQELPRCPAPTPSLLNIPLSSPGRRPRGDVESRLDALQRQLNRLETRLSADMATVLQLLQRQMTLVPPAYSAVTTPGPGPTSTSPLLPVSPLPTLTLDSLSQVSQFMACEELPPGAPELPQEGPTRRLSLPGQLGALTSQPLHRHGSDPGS

[3] = target: T2, 5-hydroxytryptamine receptor 2C (Homo sapiens, UniProt P28335); experiment: Displacement of [125I]DOI from human recombinant 5HT2C receptor expressed in HEK293 cells by scintillation counting; type: cell-based
T2 sequence (P28335 whole entry): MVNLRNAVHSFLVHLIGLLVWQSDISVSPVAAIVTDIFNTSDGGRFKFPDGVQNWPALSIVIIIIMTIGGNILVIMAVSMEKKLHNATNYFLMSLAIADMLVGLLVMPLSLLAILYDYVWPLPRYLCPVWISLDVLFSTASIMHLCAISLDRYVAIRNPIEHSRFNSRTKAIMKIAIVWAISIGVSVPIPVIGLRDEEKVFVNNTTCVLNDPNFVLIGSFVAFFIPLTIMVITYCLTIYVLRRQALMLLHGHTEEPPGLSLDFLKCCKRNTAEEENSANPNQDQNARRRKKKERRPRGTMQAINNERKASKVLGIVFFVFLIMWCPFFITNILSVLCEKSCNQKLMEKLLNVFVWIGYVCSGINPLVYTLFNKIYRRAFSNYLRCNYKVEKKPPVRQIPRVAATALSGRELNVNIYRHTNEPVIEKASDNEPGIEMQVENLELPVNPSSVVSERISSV
In short: (§1)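 Crude plasma membranes from HEK293 cells stably expressing the human receptor (5–25 μg protein), in 20 mM HEPES pH 7.4 with 10 mM MgCl2. Incubated with 0.5 nM [125I]DOI and test compound (1 pM–10 μM) for 1 h at room temperature; nonspecific binding defined with 10 μM cold DOI. Filtered, washed with ice-cold Tris buffer and scintillation counted in triplicate.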

[4] = target: T3, 5-hydroxytryptamine receptor 2A (Homo sapiens, UniProt P28223); experiment: Displacement of [125I]DOI from human recombinant 5HT2A receptor expressed in HEK293 cells by scintillation counting; type: cell-based
T3 sequence (P28223 whole entry): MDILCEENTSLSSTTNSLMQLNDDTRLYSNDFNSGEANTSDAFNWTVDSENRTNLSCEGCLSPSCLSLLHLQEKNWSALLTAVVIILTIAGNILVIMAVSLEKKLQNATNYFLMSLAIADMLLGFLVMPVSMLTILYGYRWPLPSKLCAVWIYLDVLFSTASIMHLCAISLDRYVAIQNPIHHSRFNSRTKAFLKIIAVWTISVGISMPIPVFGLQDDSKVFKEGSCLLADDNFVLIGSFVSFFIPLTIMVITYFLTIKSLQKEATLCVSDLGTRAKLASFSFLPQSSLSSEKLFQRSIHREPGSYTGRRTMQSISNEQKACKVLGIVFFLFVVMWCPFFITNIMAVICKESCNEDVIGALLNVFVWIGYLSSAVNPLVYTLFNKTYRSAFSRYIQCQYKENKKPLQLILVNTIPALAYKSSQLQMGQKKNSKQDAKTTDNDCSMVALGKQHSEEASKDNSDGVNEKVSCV
In short: as §1

[5] = Cmax in monkey at 10 mg/kg, po after 24 hrs by HPLC/MS/MS assay; type: ADME, organism-based, Macaca mulatta; design: dose 10 mg/kg, route oral; settings: rhesus monkey, in vivo
In short: (§2)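 Oral dose 10 mg/kg; %F calculated relative to a 2 mg/kg iv dose. Values are the mean of n = 3 animals.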

[6] = Bioavailability in dog at 2 mg/kg, iv after 24 hrs by HPLC/MS/MS analysis; type: ADME, organism-based, Canis lupus familiaris; settings: in vivo
In short: as §2

[7] = Total clearance in Sprague-Dawley rat at 2 mg/kg, iv after 24 hrs by HPLC/MS/MS analysis; type: ADME, organism-based; design: dose 2 mg/kg, route intravenous; settings: in vivo
In short: (§3)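 Male rats fasted overnight before oral dosing; 10 mg/kg po and 2 mg/kg iv in 80% PEG400/20% phosphate buffered saline. Jugular vein blood was sampled at 0.25–21 h over 24 h, and heparin plasma was assayed by HPLC/MS/MS (MRM, positive electrospray, internal standard; LLOQ 1 ng/mL, ULOQ 2000 ng/mL). %F is taken relative to the 2 mg/kg iv dose. Mean of n = 3 animals.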

Canis familiaris [8] = experiment: Ex vivo inhibition of serotonin-mediated amplification of collagen-stimulated platelet aggregation in Beagle dog at 10 mg/kg, po administered as single dose measured after 12 hrs; type: functional; settings: Canis lupus familiaris
In short: (§4)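 Beagle dogs given a single oral dose of 10 mg/kg. Serotonin-mediated amplification of collagen-stimulated aggregation measured in whole blood ex vivo at 1, 6, 12 and 24 h post-dose.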

Canis familiaris [9] = experiment: Antithrombotic activity in Beagle dog Folts model of recurrent coronary thrombosis model assessed as inhibition of thrombosis occurrence at 0.07 mg/kg, iv bolus dose followed by continuous fusion of 1.16 ug/kg/min, iv administered after onset of thrombosis; type: functional; settings: Canis lupus familiaris
In short: (§5)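 Anesthetized dogs in the Folts model of recurrent coronary thrombosis. Given 0.07 mg/kg iv bolus followed by continuous iv infusion of 1.16 μg/kg/min, either before or after onset of recurrent thrombosis. Read-out is flow-time area, compared with saline controls.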

[10] = Volume of distribution at steady state in monkey at 2 mg/kg, iv after 24 hrs by HPLC/MS/MS analysis; type: ADME, organism-based, Macaca mulatta; design: dose 2 mg/kg, route intravenous; settings: rhesus monkey, in vivo, read-out: Vdss
In short: as §2

[11] = Cmax in Sprague-Dawley rat at 10 mg/kg, po after 24 hrs by HPLC/MS/MS assay; type: ADME, organism-based; design: dose 10 mg/kg, route oral; settings: in vivo
In short: as §3

[12] = Ratio of drug level in brain to plasma in Sprague-Dawley rat at 30 mg/kg, po after 24 hrs; type: ADME, organism-based; design: dose 30 mg/kg, route oral; settings: read-out: BPR
[13] = Bioavailability in Sprague-Dawley rat at 2 mg/kg, iv after 24 hrs by HPLC/MS/MS analysis; type: ADME, organism-based; settings: in vivo
In short: as §3

[14] = target: T3, 5-hydroxytryptamine receptor 2A; experiment: Inverse agonist activity at human 5HT2A receptor expressed in HEK293 cells assessed as inhibition of inositol phosphate accumulation; type: functional, cell-based
[15] = Total clearance in monkey at 2 mg/kg, iv after 24 hrs by HPLC/MS/MS analysis; type: ADME, organism-based, Macaca mulatta; design: dose 2 mg/kg, route intravenous; settings: rhesus monkey, in vivo
In short: as §2

[16] = target: 5-hydroxytryptamine receptor 2B (Homo sapiens, UniProt P41595); experiment: Displacement of [125I]DOI from human recombinant 5HT2B receptor expressed in HEK293 cells by scintillation counting; type: cell-based
Chain of 5-hydroxytryptamine receptor 2B (P41595 whole entry): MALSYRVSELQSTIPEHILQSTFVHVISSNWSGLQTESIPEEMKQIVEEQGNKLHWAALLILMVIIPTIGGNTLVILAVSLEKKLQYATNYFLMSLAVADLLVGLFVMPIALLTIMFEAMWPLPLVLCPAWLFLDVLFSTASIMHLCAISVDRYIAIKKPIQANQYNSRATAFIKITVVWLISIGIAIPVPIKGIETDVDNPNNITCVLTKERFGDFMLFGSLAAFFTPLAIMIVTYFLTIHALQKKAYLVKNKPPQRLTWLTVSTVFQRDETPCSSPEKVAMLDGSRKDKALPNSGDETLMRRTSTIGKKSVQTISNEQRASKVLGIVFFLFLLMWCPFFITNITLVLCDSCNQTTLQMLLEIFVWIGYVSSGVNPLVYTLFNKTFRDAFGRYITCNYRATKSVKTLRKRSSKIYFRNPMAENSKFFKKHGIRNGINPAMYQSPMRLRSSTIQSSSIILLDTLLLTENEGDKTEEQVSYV

[17] = Half life in dog at 10 mg/kg, po by HPLC/MS/MS analysis; type: ADME, organism-based, Canis lupus familiaris; design: dose 10 mg/kg, route oral; settings: in vivo
In short: as §2

[18] = target: Voltage-gated inwardly rectifying potassium channel KCNH2 (Homo sapiens, UniProt Q12809); experiment: Inhibition of human ERG by patch clamp assay
Chain of Voltage-gated inwardly rectifying potassium channel KCNH2 (Q12809 whole entry): as the sequence (Q12809 whole entry) above

[19] = AUC (0 to last) in monkey at 10 mg/kg, po after 24 hrs by HPLC/MS/MS analysis; type: ADME, organism-based, Macaca mulatta; design: time 0 - last, dose 10 mg/kg, route oral; settings: rhesus monkey, plasma
In short: as §2

Canis familiaris [20] = experiment: Ex vivo inhibition of serotonin-mediated amplification of collagen-stimulated platelet aggregation in Beagle dog at 10 mg/kg, po administered as single dose measured after 24 hrs; type: functional; settings: Canis lupus familiaris
In short: as §4

[21] = Volume of distribution at steady state in dog at 2 mg/kg, iv after 24 hrs by HPLC/MS/MS analysis; type: ADME, organism-based, Canis lupus familiaris; design: dose 2 mg/kg, route intravenous; settings: in vivo, read-out: Vdss
In short: as §2

Canis familiaris [22] = experiment: Ex vivo inhibition of serotonin-mediated amplification of collagen-stimulated platelet aggregation in Beagle dog at 10 mg/kg, po administered as single dose measured after 1 hr; type: functional, organism-based; design: dose 10 mg/kg; settings: Canis lupus familiaris
In short: as §4

[23] = Half life in Sprague-Dawley rat at 10 mg/kg, po by HPLC/MS/MS analysis; type: ADME, organism-based; design: dose 10 mg/kg, route oral; settings: in vivo
In short: as §3

[24] = Antiplatelet activity in dog platelet rich plasma assessed as inhibition of ADP-induced aggregation treated 10 mins after ADP challenge measured after 3 mins by turbidimetry; type: functional; settings: Canis lupus familiaris
[25] = Volume of distribution at steady state in Sprague-Dawley rat at 2 mg/kg, iv after 24 hrs by HPLC/MS/MS analysis; type: ADME, organism-based; design: dose 2 mg/kg, route intravenous; settings: in vivo, read-out: Vdss
In short: as §3

Canis familiaris [26] = experiment: Ex vivo inhibition of serotonin-mediated amplification of collagen-stimulated platelet aggregation in Beagle dog at 1 mg/kg, po for 10 days measured after 10 days; type: functional, organism-based; design: dose 1 mg/kg; settings: Canis lupus familiaris
In short: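 Beagle dogs dosed orally with 1 mg/kg daily for 10 days. Serotonin-mediated amplification of collagen-stimulated aggregation then measured in whole blood ex vivo.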

[27] = Cmax in dog at 10 mg/kg, po after 24 hrs by HPLC/MS/MS assay; type: ADME, organism-based, Canis lupus familiaris; design: dose 10 mg/kg, route oral; settings: in vivo
In short: as §2

[28] = Bioavailability in monkey at 2 mg/kg, iv after 24 hrs by HPLC/MS/MS analysis; type: ADME, organism-based, Macaca mulatta; settings: rhesus monkey, in vivo
In short: as §2

Canis familiaris [29] = experiment: Ex vivo inhibition of serotonin-mediated amplification of collagen-stimulated platelet aggregation in Beagle dog at 10 mg/kg, po administered as single dose measured after 6 hrs; type: functional; settings: Canis lupus familiaris
In short: as §4

[30] = AUC (0 to last) in Sprague-Dawley rat at 10 mg/kg, po after 24 hrs by HPLC/MS/MS analysis; type: ADME, organism-based; design: time 0 - last, dose 10 mg/kg, route oral; settings: plasma
In short: as §3

[31] = Total clearance in dog at 2 mg/kg, iv after 24 hrs by HPLC/MS/MS analysis; type: ADME, organism-based, Canis lupus familiaris; design: dose 2 mg/kg, route intravenous; settings: in vivo
In short: as §2

[32] = AUC (0 to last) in dog at 10 mg/kg, po after 24 hrs by HPLC/MS/MS analysis; type: ADME, organism-based, Canis lupus familiaris; design: time 0 - last, dose 10 mg/kg, route oral; settings: plasma
In short: as §2

[33] = Half life in monkey at 10 mg/kg, po by HPLC/MS/MS analysis; type: ADME, organism-based, Macaca mulatta; design: dose 10 mg/kg, route oral; settings: rhesus monkey, in vivo
In short: as §2

Canis familiaris [34] = experiment: Antithrombotic activity in Beagle dog Folts model of recurrent coronary thrombosis model assessed as inhibition of thrombosis occurrence at 0.07 mg/kg, iv bolus dose followed by continuous fusion of 1.16 ug/kg/min, iv administered before onset of thrombosis; type: functional; settings: Canis lupus familiaris
In short: as §5

hERG (KCNH2) [35] = target: T1, hERG (KCNH2); experiment: Inhibition of human ERG at 1 uM by patch clamp assay

SMILES: Cn1nccc1-c1cc(NC(=O)c2cccc(F)c2)ccc1OCCN1CCOCC1
IC50 [1]: 86 nM
inhibition at 3 µM (hERG (KCNH2) [2]): 43%
Ki [3]: > 10000 nM
Ki [4]: 5.1 nM

SMILES: CC(=O)N1CCN(CCOc2ccc(NC(=O)c3cccc(C(F)(F)F)c3)cc2-c2ccnn2C)CC1
IC50 [1]: 145 nM
inhibition at 3 µM (hERG (KCNH2) [2]): 75%
Ki [3]: 5610 nM
Ki [4]: 4.3 nM

SMILES: Cn1nccc1-c1cc(NC(=O)c2ccc(F)c(F)c2)ccc1OCCN1CCOCC1
IC50 [1]: 29 nM
inhibition at 3 µM (hERG (KCNH2) [2]): 56%
Ki [3]: > 10000 nM
Ki [4]: 4.1 nM

Compounds with a lower IC50 [1], results first:

Cmax [5]: 1460 ng/mL
bioavailability [6]: 45%
clearance [7]: 367 mL/min/kg
Vd [10]: 0.6 L/kg
IC50 [1]: 8.7 nM
Cmax [11]: 58 ng/mL
Kp at 24 h [12]: 0.05
bioavailability [13]: 10%
IC50 [14]: 5.2 nM
clearance [15]: 15 mL/min/kg
Ki [16]: > 10000 nM
half-life [17]: 0.9 h
AUC(0-t) at 24 h [19]: 1920 ng·h/mL
Vd [21]: 1.3 L/kg
half-life [23]: 1 h
IC50 [24]: 23.1 nM
Vd [25]: 29 L/kg
Ki [3]: > 10000 nM
Cmax [27]: 2280 ng/mL
bioavailability [28]: 16%
AUC(0-t) at 24 h [30]: 43 ng·h/mL
clearance [31]: 20 mL/min/kg
AUC(0-t) at 24 h [32]: 3540 ng·h/mL
Ki [4]: 4.9 nM
half-life [33]: 2.1 h
SMILES: COc1cccc(C(=O)Nc2ccc(OCCN3CCOCC3)c(-c3ccnn3C)c2)c1 [TEMANOGREL]
inhibition in vivo at 10 mg/kg (Canis familiaris [8]): 57%
inhibition in vivo at 0.07 mg/kg (Canis familiaris [9]): 58%
IC50 [18]: 11000 nM
inhibition in vivo at 10 mg/kg (Canis familiaris [20]): 58%
inhibition (Canis familiaris [22]): Active
inhibition at 3 µM (hERG (KCNH2) [2]): 32%
inhibition (Canis familiaris [26]): Active
inhibition in vivo at 10 mg/kg (Canis familiaris [29]): 86%
inhibition in vivo at 0.07 mg/kg (Canis familiaris [34]): 58%

clearance [7]: 18.3 mL/min/kg
IC50 [1]: 2 nM
Cmax [11]: 453 ng/mL
bioavailability [13]: 43%
half-life [23]: 2.8 h
Vd [25]: 5.4 L/kg
Ki [3]: 225 nM
AUC(0-t) at 24 h [30]: 3830 ng·h/mL
Ki [4]: 1.9 nM
SMILES: Cn1nccc1-c1cc(NC(=O)c2ccc(C(F)(F)F)cc2)ccc1OCCN1CCCC1
inhibition at 1 µM (hERG (KCNH2) [35]): 66%

Reference: ChEMBL document CHEMBL1155506 (J Med Chem, 2010)
